This is a sample that favours compounds with a hit; in the whole collection about 2.8% have one here.
HTRA1 inhibitor – inhibitors of human serine peptidase HTRA1; Q92743; recombinant HTRA1, FP-rhodamine activity-based probe, fluorescence polarization; inhibition, % at 5.96 µM; 340,000 tested, 0.5% active; AID 504803; in the data active means inhibition above about 36%;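 further: 0% = enzyme with DMSO and 100% = wells lacking enzyme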
Target sequence (Q92743 whole entry, looked up): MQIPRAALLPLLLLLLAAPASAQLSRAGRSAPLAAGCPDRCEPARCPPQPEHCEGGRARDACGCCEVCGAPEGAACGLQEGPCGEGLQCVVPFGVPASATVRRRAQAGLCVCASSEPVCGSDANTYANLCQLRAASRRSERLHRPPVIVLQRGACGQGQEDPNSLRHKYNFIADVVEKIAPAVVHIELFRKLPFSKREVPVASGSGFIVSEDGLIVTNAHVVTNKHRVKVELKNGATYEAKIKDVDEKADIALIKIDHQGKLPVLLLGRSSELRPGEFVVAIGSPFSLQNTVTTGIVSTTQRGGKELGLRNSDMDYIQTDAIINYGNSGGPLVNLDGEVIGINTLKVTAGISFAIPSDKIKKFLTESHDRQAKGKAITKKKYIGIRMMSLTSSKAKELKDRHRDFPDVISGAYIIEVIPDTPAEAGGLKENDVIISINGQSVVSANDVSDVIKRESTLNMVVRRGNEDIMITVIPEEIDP
PAFAH1B2 FP inh – blocks human PAF acetylhydrolase 1b catalytic subunit 2; P68402; recombinant PAFAH1B2, FP-rhodamine activity probe, fluorescence polarization; inhibition, % at 3.39 µM; 340,000 tested, 1.2% active;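 active means inhibition above the mean of all tested compounds plus 3 SD, cut at about 24% in these data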;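 further: 0% = enzyme with DMSO and 100% = wells lacking PAFAH1B2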
PAFAH2 FP inh – PAFAH2 (human) inhibition; recombinant PAFAH2, FP-rhodamine activity probe, fluorescence polarization; Q99487; 340,000 tested, 0.99% active; inhibition, % at 3.39 µM;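 active means inhibition above the mean over all tested compounds plus 3 SD, cut at about 30% in these data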;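 further: inhibitors block probe labeling of enzyme so polarization drops; 0% = enzyme with DMSO and 100% = wells lacking PAFAH2 protein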
ABHD4 inh – ABHD4 (mouse) inhibition, primary FP screen; Q8VD66; purified mABHD4, FP-Rh probe fluorescence polarization; inhibition, % at 8.92 µM; 370,000 tested, 0.54% active; AID 720543;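 active means inhibition exceeding the mean over every tested compound plus 3 SD, cut at about 30% in these data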;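 further: 0% = plate median of compound wells and 100% = S159A mutant with DMSO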
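system = mouse ABHD4 enzyme, wild type | medium = HEPES pH 7.0, NaCl, Pluronic buffer | also added = FP-Rh probe | incubation = Enzyme–compound pre-incubation 45 min, then probe 60 min, both 25 °C | technique = fluorescence polarization, excitation 525 nm, emission 598 nm, BODIPY TMR filters | controls = S159A mutant high control, sample median low control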
pPAFAH inh – inhibitors of human plasma PAF acetylhydrolase (pPAFAH); 330,000 tested, 1.5% active; recombinant pPAFAH, FP-rhodamine probe fluorescence polarization; inhibition, % at 3.39 µM;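 active means inhibition above the mean inhibition across the screen plus 3 SD, cut at about 25% in these data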;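 further: inhibitors block binding of the rhodamine activity-based probe so polarization drops; 0% = enzyme with DMSO and 100% = wells lacking pPAFAH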
PAFAH1B3 inh – blocks human PAF acetylhydrolase 1B catalytic subunit 3; Q15102; recombinant PAFAH1B3, FP-rhodamine probe, fluorescence polarization; inhibition, % at 3.39 µM; 340,000 tested, 0.28% active; AID 492972;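 active means inhibition above the screen-wide average of all tested compounds plus 3 SD, cut at about 25% in these data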;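 further: 0% = enzyme with DMSO only and 100% = wells lacking PAFAH1B3 protein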
Target sequence (Q15102 whole entry, looked up): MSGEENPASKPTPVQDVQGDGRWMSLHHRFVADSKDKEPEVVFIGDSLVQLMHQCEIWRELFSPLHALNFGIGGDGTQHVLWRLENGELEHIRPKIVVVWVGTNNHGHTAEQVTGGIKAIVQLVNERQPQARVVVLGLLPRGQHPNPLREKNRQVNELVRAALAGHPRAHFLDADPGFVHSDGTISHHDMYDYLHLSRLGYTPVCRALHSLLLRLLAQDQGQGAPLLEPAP
PAFAH2 FP conf – confirmation of human PAFAH2 inhibitors | shares compounds with PAFAH2 FP inh | recombinant PAFAH2, FP-rhodamine activity probe, fluorescence polarization | inhibition, % at 3.39 µM | 2,300 tested, 65% active;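 active means mean inhibition over three repeats above a set limit taken from the earlier primary screen, cut at about 30% in these data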;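 further: inhibitor blocks binding of rhodamine activity probe so polarization falls; 0% = enzyme with DMSO and 100% = wells lacking PAFAH2 protein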
An asterisk follows results filed as active; . = not tested or not shown.

SMILES | HTRA1 inhibitor | PAFAH1B2 FP inh | PAFAH2 FP inh | ABHD4 inh | pPAFAH inh | PAFAH1B3 inh | PAFAH2 FP conf
CCOc1ccc2oc(C(=O)OCC(=O)NC3CCCC3)c(C)c2c1 | 0 | 3 | 55* | -1 | 14 | 1 | 32*
O=C(COC(=O)/C=C/c1ccc2c(c1)OCO2)NC1CC1 | -6 | 5 | 56* | -3 | 5 | -5 | 41*
CCOC(=O)[C@@]12CN(C(=O)OC(C)(C)C)CC=C1N(Cc1ccc(OC)cc1)C(=O)[C@H]2CC(=O)NCCC(C)C | . | . | . | 8 | . | . | .
CC1CN(C(=O)c2cc(S(=O)(=O)N3CCN(c4ccccc4)CC3)ccc2Cl)CC(C)O1 (stereo unspecified) | -2 | 2 | 3 | 3 | 4 | 8 | .
CCOc1cc(C(=O)OCC(=O)Nc2c(C)cccc2C)ccc1OCC(=O)N1CCOCC1 | 0 | 1 | 50* | -5 | 13 | 2 | 68*
COc1ccccc1NC(=O)COC(=O)/C=C/c1cccs1 | -7 | 4 | 31* | 1 | -4 | 8 | 23
Cc1ccc(S(=O)(=O)N2CCOCC2)cc1NC(=O)COC(=O)c1ccc(Br)cc1 | -2 | -2 | 42* | 0 | 16 | 8 | 31*
Fc1ccc(NC(=S)Nc2ccc(Br)cc2)cc1 | -3 | -2 | 0 | -7 | -2 | 7 | .
O=c1oc(-c2ccc(Br)o2)nc2ccccc12 | -9 | 3 | 60* | -5 | -6 | 10 | 65*
O=C(c1cc(-c2ccc(Cl)cc2)nc2ccccc12)N1CCN(c2ncccn2)CC1 | . | . | . | 3 | . | . | .
COc1ccccc1/C=C/C1=NC(=C\C=C/c2ccccc2)/C(=O)O1 | -22 | -10 | -7 | 8 | 12 | -5 | .
CC(C)CCNC(=O)COC(=O)c1cc(Br)c(Br)s1 | -3 | -1 | 32* | -7 | 11 | 7 | 17
Cc1cc(C(=O)OCC(=O)Nc2ccc(F)cc2[N+](=O)[O-])c2ccccc2n1 | 3 | 1 | -1 | 7 | 5 | 10 | .
Cn1nnnc1SCC1=C(C(=O)O)N2C(=O)[C@@H](NC(=O)[C@H](O)c3ccccc3)[C@H]2SC1 | -5 | 5 | 7 | . | 5 | 9 | .
O=C(CC1CCCC1)N[C@@H](Cc1cccnc1)C(=O)N1CCC[C@H]1C(=O)NCCc1ccccc1Cl | . | . | . | 4 | . | . | .
COc1cc(CC(=O)N2CCc3ccccc32)cc(OC)c1OC | 8 | 2 | -2 | 6 | 1 | 15 | .
CCOC(=O)c1sc(=S)n(-c2ccccc2)c1N(C(C)=O)C(C)=O | -7 | 0 | 35* | 1 | 3 | -4 | 18
COc1cc(/C=C/C(=O)OCC(=O)NCCC2=CCCCC2)cc(OC)c1OC | 1 | 4 | 33* | -8 | 13 | -4 | 10
COc1cc(-c2cc(-c3ccc(O)cc3)nc(N)c2C#N)ccc1O | 1 | 4 | -3 | -6 | 16 | -1 | .
CC(=O)N1CCN(C(=O)CSc2nc3cccnc3n2C)CC1 | . | . | . | 0 | . | . | .
N#CC(C#N)=c1ccc2c(c1)N1C3=C(CCCC3)CC3CCCCC31N=2 (stereo unspecified) | 19 | 6 | 2 | 7 | 2 | 4 | .
CC(=O)NC(c1ccco1)c1ccc2cccnc2c1O (stereo unspecified) | 19 | 8 | 4 | . | 4 | 1 | .
CC(O)(c1ccccc1)C(C(c1ccccc1)N1CCOCC1)N1CCOCC1 (stereo unspecified) | 2 | 1 | 1 | 1 | . | 6 | .
Cc1ccc(-c2noc(CSc3nnc(CCc4ccccc4)n3-c3ccccc3)n2)cc1 | -51 | 6 | -8 | -11 | 8 | 0 | .
NC(=O)Nc1ccc(C(=O)OCC(=O)c2c[nH]c3ccccc23)cc1 | -15 | 1 | 36* | -8 | 7 | 11 | 30
SMILES | HTRA1 inhibitor | PAFAH1B2 FP inh | PAFAH2 FP inh | ABHD4 inh | pPAFAH inh | PAFAH1B3 inh | PAFAH2 FP conf
CCCN1CCCCC(NC(=O)c2ccc3ccccc3c2)C1=O (stereo unspecified) | . | . | . | 5 | . | . | .
CCOc1ncccc1C(=O)OCC(=O)NC1CCCCCC1 | -6 | 4 | 84* | -1 | . | -2 | 79*
O=C(COC(=O)c1ccco1)Nc1cccc(Br)c1 | 0 | -3 | 91* | -10 | 4 | 6 | 68*
CC(=O)Oc1ccc(/C=C/c2nc3ccccc3c(=O)o2)cc1 | -1 | 7 | 50* | 6 | -5 | 9 | 57*
CC(CNC(=O)COC(=O)c1ccco1)c1ccccc1 (stereo unspecified) | 3 | 0 | 57* | 2 | 2 | 3 | 48*
CCCCNC(=O)C[C@H]1C[C@@]2(C(=O)OC)C(=C[C@H](COCc3ccccc3)O[C@@H]2C)N(Cc2cccc3ccccc23)C1=O | . | . | . | -9 | . | . | .
COc1ccc(S[C@]2(C(=O)N(C)C)CC(=O)N[C@@H]2c2ccc(OC)cc2)cc1 | . | . | . | -3 | . | . | .
N/C(Cc1ccc(Cl)cc1)=N\OC(=O)C1CCCCC1 | 4 | 3 | 40* | -2 | 1 | 11 | 42*
CCOc1ccc(C(=O)OCC(=O)NC(C)C)cc1 | 6 | -1 | 55* | -7 | 2 | 0 | 43*
CCN(CC)c1ccc(/C=N/n2c(-c3ccccc3Br)n[nH]c2=S)cc1 | -6 | 9 | 31* | -3 | 17 | 1 | 10
N#CCC(=O)Nc1ccc(C(=O)OCC(=O)C23CC4CC(CC(C4)C2)C3)cc1 | -40 | 7 | 63* | -12 | 2 | -5 | 62*
CC(=O)N1CCN(S(=O)(=O)c2cccc(C(=O)OCC(=O)NC(=O)c3cccn3C)c2)CC1 | 5 | 4 | 35* | -7 | 11 | 4 | 32*
COc1ccc(CC(=O)Nc2ccc(S(=O)(=O)Nc3cc(C)on3)cc2)cc1OC | -8 | 1 | 1 | 0 | 5 | -1 | .
CC(=O)c1ccc(NCC(=O)N2CCN(S(=O)(=O)c3ccccc3)CC2)cc1 | 0 | 4 | 3 | -4 | 3 | -1 | .
O=c1cc(-c2ccccc2Cl)oc2ccc([N+](=O)[O-])c(O)c12 | -3 | 4 | 4 | 2 | 3 | 4 | .
Cc1ccc(C(=O)OCC(=O)Nc2ccc3c(c2)OCO3)cc1S(=O)(=O)N1CCOCC1 | -3 | -2 | 74* | 0 | 21 | 4 | 76*
CCCCCC[C@@H](CCCc1ccccc1OC)CN(CCCC)S(C)(=O)=O | . | . | . | -1 | . | . | .
COc1cc(/C=C/C(=O)OCC(=O)NCCC2=CCCCC2)ccc1O | -6 | 3 | 57* | -3 | 14 | -5 | 63*
COc1ccc(C(=O)OCC(=O)NC(C)(C)C)cc1[N+](=O)[O-] | 0 | 2 | 39* | 1 | 3 | 1 | 23
O=C(c1cccc(C(F)(F)F)c1)N1CC[C@H]2[C@H](CCCN2Cc2ccccc2)C1 | . | . | . | 0 | . | . | .
COc1cccc(-c2cc3nc(C)c(C)c(N4CCN(Cc5ccco5)CC4)n3n2)c1 | . | . | . | -2 | . | . | .
O=C(COC(=O)/C=C/c1cccc(Cl)c1)NCCc1ccc(Cl)cc1Cl | -13 | 1 | 42* | 2 | 8 | 8 | 44*
O=C(COC(=O)c1ccco1)Nc1ccc2c(c1)OCO2 | 9 | 6 | 63* | 2 | 7 | 6 | 66*
CCCCCCCCNC(=O)C1CSCCS(=O)(=O)N1Cc1ccc(F)cc1 (stereo unspecified) | . | . | . | 5 | . | . | .
CCOC(=O)C1=NOC(C(C)=O)(C(=O)NC2CCCC2)C1 (stereo unspecified) | . | . | . | -5 | . | . | .
O=[N+]([O-])c1cccc(S(=O)(=O)Nc2nc3ccccc3nc2Nc2cccc(S(=O)(=O)N3CCCCC3)c2)c1 | -6 | 21 | 45* | 22 | . | 8 | 13

Assay outcomes as filed in PubChem BioAssay.
